Reference: ChEMBL document CHEMBL1147851, “Novel class of arylpiperazines containing N-acylated amino acids: their synthesis, 5-HT1A, 5-HT2A receptor affinity, and in vivo pharmacological evaluation” (Bioorg Med Chem, 2007)
The source made the active and inactive calls. The calls are words filed in the database; no cut-off is given here.

How the values were obtained:
Mus musculus [1] = experiment: Antidepressant-like activity in Swiss Albino mouse at 20 mg/kg by forced swimming test; assay type: functional
In short: (§1)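 Porsolt forced swim in male Albino Swiss mice, agents given ip (1% Tween 80 suspension) 30 min beforehand. Mice were placed in a cylinder 10 cm wide holding 6 cm of water at 23–25 °C for 6 min. Floating immobility was timed over the last 4 min. n = 9-10 per group; ANOVA with Dunnett's test.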

Mus musculus [2] = experiment: Antidepressant-like activity in Swiss Albino mouse at 10 mg/kg by forced swimming test; assay type: functional; in short: as §1
Mus musculus [3] = experiment: Antidepressant-like activity in C57BL/6J mouse at 20 mg/kg by tail suspension test; assay type: functional
In short: (§2)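 Tail suspension in male C57BL/6J mice (22–23 g), dosed ip in 1% Tween 80 suspension 30 min before the test. Each mouse hung by adhesive tape about 1 cm from the tail tip, 75 cm above the floor. Total immobility, meaning no limb or body movement except breathing, was scored manually over 6 min. n = 9-10 per group; one-way ANOVA then Dunnett's test.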

Mus musculus [4] = experiment: Antidepressant-like activity in C57BL/6J mouse at 10 mg/kg by tail suspension test; assay type: functional; in short: as §2
Mus musculus [5] = experiment: Antidepressant-like activity in C57BL/6J mouse at 5 mg/kg by tail suspension test; assay type: functional
[6] = target: T1, 5-hydroxytryptamine receptor 1A (Rattus norvegicus, UniProt P19327); experiment: Displacement of [3H]8-OH-DPAT from serotonin 5HT1A receptor in rat brain hippocampus; assay type: tissue-based
T1 sequence (P19327 whole entry): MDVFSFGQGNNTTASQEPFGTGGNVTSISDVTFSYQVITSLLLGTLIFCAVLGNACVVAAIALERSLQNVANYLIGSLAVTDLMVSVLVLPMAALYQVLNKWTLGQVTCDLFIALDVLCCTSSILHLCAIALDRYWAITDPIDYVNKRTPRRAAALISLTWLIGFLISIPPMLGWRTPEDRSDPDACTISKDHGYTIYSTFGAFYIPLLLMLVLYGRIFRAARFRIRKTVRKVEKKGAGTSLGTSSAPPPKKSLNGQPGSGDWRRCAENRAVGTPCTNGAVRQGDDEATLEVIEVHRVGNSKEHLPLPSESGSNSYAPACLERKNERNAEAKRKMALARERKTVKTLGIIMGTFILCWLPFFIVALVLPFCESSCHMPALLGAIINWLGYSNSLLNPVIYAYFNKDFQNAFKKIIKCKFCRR
In short: (§3)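 Full competition binding with 8–10 drug concentrations (10^-10–10^-3 M), each in triplicate. Ki was derived from at least three experiments.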

D(2) dopamine receptor = D(2) dopamine receptor (Rattus norvegicus, UniProt P61169); experiment: Displacement of [3H]spiperone from dopaminergic D2 receptor in rat striatal membrane; assay type: cell membranes, Striatum
Sequence of D(2) dopamine receptor (P61169 whole entry): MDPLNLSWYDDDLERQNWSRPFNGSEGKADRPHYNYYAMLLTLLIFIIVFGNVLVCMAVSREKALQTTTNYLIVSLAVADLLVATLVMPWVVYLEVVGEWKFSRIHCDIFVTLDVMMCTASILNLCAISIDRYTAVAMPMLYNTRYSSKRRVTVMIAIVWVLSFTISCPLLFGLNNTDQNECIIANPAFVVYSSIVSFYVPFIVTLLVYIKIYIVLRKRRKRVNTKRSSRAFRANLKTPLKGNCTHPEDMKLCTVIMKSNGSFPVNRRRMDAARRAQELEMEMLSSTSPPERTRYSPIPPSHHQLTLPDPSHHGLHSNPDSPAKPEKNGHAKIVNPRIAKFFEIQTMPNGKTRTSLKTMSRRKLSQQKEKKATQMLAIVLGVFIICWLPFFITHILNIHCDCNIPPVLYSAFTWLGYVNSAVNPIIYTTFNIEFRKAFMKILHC
In short: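 Rat striatal membranes incubated with [3H]spiperone, with 50 nM ketanserin added to block 5-HT2A sites. Nonspecific binding was defined with 5 μM (±)-butaclamol. Incubation 30 min at 37 °C, stopped by vacuum filtration, washed with 50 mM potassium phosphate pH 7.4, counted by liquid scintillation. Estimated Ki (Cheng–Prusoff) came from two concentrations (0.1, 1 μM) in triplicate, three experiments.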

Mus musculus [7] = species: Mus musculus; experiment: Effect on body temperature in Swiss Albino mouse; assay type: functional, organism-based
In short: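 Male Albino Swiss mice received the agent alone ip as a suspension in 1% aqueous Tween 80. Rectal body temperature was read at 30, 60, 90 and 120 min after dosing and expressed as Δt from the basal value taken at the start. Six to ten animals per dose.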

[8] = target: 5-hydroxytryptamine receptor 2A (Rattus norvegicus, UniProt P14842); experiment: Displacement of [3H]ketanserin from serotonin 5HT2A receptor in rat brain cortex; assay type: tissue-based; in short: as §3
Sequence of 5-hydroxytryptamine receptor 2A (P14842 whole entry): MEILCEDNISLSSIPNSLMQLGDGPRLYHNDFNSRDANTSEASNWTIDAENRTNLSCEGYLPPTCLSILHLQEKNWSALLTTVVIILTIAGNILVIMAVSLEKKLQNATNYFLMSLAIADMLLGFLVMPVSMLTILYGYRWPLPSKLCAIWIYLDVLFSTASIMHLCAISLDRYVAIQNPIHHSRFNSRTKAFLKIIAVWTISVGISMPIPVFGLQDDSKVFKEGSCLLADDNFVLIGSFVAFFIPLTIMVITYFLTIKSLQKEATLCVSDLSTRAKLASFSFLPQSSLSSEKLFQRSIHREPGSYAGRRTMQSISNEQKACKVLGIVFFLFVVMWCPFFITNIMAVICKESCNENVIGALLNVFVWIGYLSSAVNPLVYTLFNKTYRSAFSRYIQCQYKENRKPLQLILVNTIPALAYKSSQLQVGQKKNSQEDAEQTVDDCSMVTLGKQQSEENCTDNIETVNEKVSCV

Mus musculus [9] = experiment: Anxiolytic-like activity in Swiss Albino mouse at 20 mg/kg by four plate test; assay type: functional
In short: (§4)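 Four-plate test in male Albino Swiss mice, dosed ip 30 or 60 min before testing. After 15 s of exploration, each plate-to-plate crossing triggered a 0.5 s, 120 V floor shock, with no new shock for the next 3 s. Punished crossings were counted over 60 s. n = 10 per group; ANOVA with Dunnett's test.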

Mus musculus [10] = experiment: Antidepressant-like activity in Swiss Albino mouse at 5 mg/kg by forced swimming test; assay type: functional; in short: as §1
Mus musculus [11] = experiment: Anxiolytic-like activity in Swiss Albino mouse at 10 mg/kg by four plate test; assay type: functional; in short: as §4
Mus musculus [12] = experiment: Anxiolytic-like activity in Swiss Albino mouse at 2.5 mg/kg by four plate test; assay type: functional
In short: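 Male Albino Swiss mice (24–28 g), each used once, 10 per dose group. Dosing ip at 10 mL/kg, 30 or 60 min before testing depending on agent; tested compounds given as suspensions in 1% aqueous Tween 80. Four-metal-plate floor; 15 s exploration, then each plate-to-plate crossing shocked (120 V, 0.5 s), no new shock for 3 s if still running. Punished crossings counted over 60 s; one-way ANOVA, Dunnett's test.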

Mus musculus [13] = experiment: Anxiolytic-like activity in Swiss Albino mouse at 5 mg/kg by four plate test; assay type: functional; in short: as §4
Mus musculus [14] = species: Mus musculus; experiment: Reduction in spontaneous locomotor activity in Swiss Albino mouse; assay type: functional, organism-based
In short: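 Male Albino Swiss mice dosed ip were placed singly in photoresistor actometers (24 cm diameter, two light beams). Beam crossings were counted over the first 6 min and over a 30-min session. ANOVA with Dunnett's test.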

[15] = target: T2, 5-hydroxytryptamine receptor 1A (Mus musculus) (UniProt Q64264); experiment: Activity at 5HT1A receptor in Swiss Albino mouse assessed as decrease in 8-OH-DPAT induced body temperature; assay type: functional; details: filed as agonist
T2 sequence (whole entry): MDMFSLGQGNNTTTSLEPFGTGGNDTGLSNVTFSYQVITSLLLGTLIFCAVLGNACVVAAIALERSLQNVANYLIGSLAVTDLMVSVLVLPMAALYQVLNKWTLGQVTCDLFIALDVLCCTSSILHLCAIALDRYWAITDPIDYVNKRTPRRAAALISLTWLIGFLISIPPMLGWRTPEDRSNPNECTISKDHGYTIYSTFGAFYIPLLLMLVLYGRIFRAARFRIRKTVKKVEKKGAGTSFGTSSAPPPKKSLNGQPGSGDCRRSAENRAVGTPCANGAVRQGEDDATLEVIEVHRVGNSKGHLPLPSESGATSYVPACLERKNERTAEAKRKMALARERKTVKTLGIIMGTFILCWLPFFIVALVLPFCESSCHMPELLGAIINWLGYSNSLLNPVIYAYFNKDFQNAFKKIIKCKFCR
In short: (§5)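 Male Albino Swiss mice. 8-OH-DPAT 5 mg/kg sc induced hypothermia. Test agents were suspended in 1% aqueous Tween 80 and given ip 45 min before 8-OH-DPAT. Rectal temperature was taken 15, 30, 45 and 60 min after 8-OH-DPAT and expressed as change (Δt) from basal temperature. Six to ten animals per dose.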

Mus musculus [16] = experiment: Antidepressant-like activity in Swiss Albino mouse at 2.5 mg/kg by forced swimming test; assay type: functional; in short: as §1
Mus musculus [17] = species: Mus musculus; experiment: Decrease in body temperature in Albino Swiss mouse
[18] = target: T2, 5-hydroxytryptamine receptor 1A (Mus musculus); experiment: Antagonist activity at 5-HT1A receptor in Swiss Albino mouse assessed as decrease in 8-OH-DPAT induced body temperature; assay type: functional; in short: as §5
Mus musculus [19] = species: Mus musculus; experiment: Decrease in body temperature in C57BL/6J mouse; assay type: functional, organism-based

Structure (SMILES)	Ki [6] [nM]	Ki (D(2) dopamine receptor) [nM]	Ki [8] [nM]	Activity (Mus musculus [13])	further results
CN(C)CCCN1c2ccccc2CCc2ccccc21 [IMIPRAMINE]	–	–	–	–	Activity (Mus musculus [1]): 107.8 s; Activity (Mus musculus [2]): 149.1 s; Activity (Mus musculus [3]): 90.2 s; Activity (Mus musculus [4]): 102.5 s; Activity (Mus musculus [5]): 147.4 s
O=C(CC1CC2CCC1C2)N[C@H]1CC(=O)N(CCCCN2CCN(c3cccc(Cl)c3)CC2)C1=O (stereo not given in full)	21	776	4.2	–	Activity (Mus musculus [7]): inactive
COc1ccccc1N1CCN(CCCCN2C(=O)C[C@H](NC(=O)C3CCCCC3)C2=O)CC1	19	2080	183	6.6	Activity (Mus musculus [9]): 7.5; Activity (Mus musculus [10]): 110 s; Activity (Mus musculus [11]): 7; Activity (Mus musculus [1]): 128.1 s; Activity (Mus musculus [12]): 4.7; Activity (Mus musculus [2]): 102 s; Activity (Mus musculus [14]): inactive; Activity [15]: Agonist; Activity (Mus musculus [3]): 116.1 s; Activity (Mus musculus [4]): 129.1 s; Activity (Mus musculus [16]): 131.6 s; Activity (Mus musculus [5]): 147.9 s
COc1ccccc1N1CCN(CCCCN2C(=O)C[C@H](NC(=O)C34CC5CC(CC(C5)C3)C4)C2=O)CC1	4	1780	173	–	Activity (Mus musculus [17]): Active
O=C1C[C@H](NC(=O)C23CC4CC(CC(C4)C2)C3)C(=O)N1CCCCN1CCN(c2cccc(Cl)c2)CC1	47	21200	25	4.6	Activity (Mus musculus [9]): 5.6; Activity (Mus musculus [11]): 5.1; Activity [18]: Active
O=C(N[C@H]1CC(=O)N(CCCCN2CCN(c3cccc(Cl)c3)CC2)C1=O)C1CCCC1	28	12400	47	–	Activity (Mus musculus [17]): Active
COc1ccccc1N1CCN(CCCCNC(=O)[C@@H]2CCCN2C(=O)C2CCCCC2)CC1	19	3590	990	–	Activity (Mus musculus [19]): Active
COc1ccccc1N1CCN(CCCCN2C(=O)CCC2=O)CC1	–	490	1510	–	–
O=C(N[C@H]1CC(=O)N(CCCCN2CCN(c3cccc(Cl)c3)CC2)C1=O)C1CCCCC1	26	2130	6.51	–	Activity (Mus musculus [7]): inactive
COc1ccccc1N1CCN(CCCCN2C(=O)C[C@H](NC(=O)CC3CC4CCC3C4)C2=O)CC1 (stereo not given in full)	9	880	47	–	Activity (Mus musculus [17]): Active
CN1C(=O)CN=C(c2ccccc2)c2cc(Cl)ccc21 [DIAZEPAM]	–	–	–	6.7	Activity (Mus musculus [12]): 6.8
O=C1CCC(=O)N1CCCCN1CCN(c2cccc(Cl)c2)CC1	32	7800	121	–	–
COc1ccccc1N1CCN(CCCCN2C(=O)C[C@H](NC(=O)C3CCCC3)C2=O)CC1	23	905	480	3.4	Activity (Mus musculus [9]): 6; Activity (Mus musculus [10]): 133.4 s; Activity (Mus musculus [11]): 5.2; Activity (Mus musculus [1]): 103 s; Activity (Mus musculus [2]): 123.3 s; Activity (Mus musculus [14]): Active; Activity [15]: Agonist
